From ChEMBL document CHEMBL2176886, “Anti-AIDS agents 90. novel C-28 modified bevirimat analogues as potent HIV maturation inhibitors” (J Med Chem, 2012)
Activity calls are given as the source filed them. The rule behind the calls is not given here.

Tests used:
[1] = Therapeutic index, ratio of CC50 for human MT4 cells to IC50 for HIV-1 NL4-3; type: cell-based; conditions: read-out: Ratio CC50/IC50
Procedure, shortened: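 TI calculated as CC50 (mock-infected MT-4 growth, 2 days) divided by IC50 (HIV-1 NL4-3 replication in MT-4 cells, p24 ELISA at day 4).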

[2] = tested on: Human immunodeficiency virus 1; experiment: Antiviral activity against HIV1 infected in human TZM-bl cells assessed as reduction of viral entry after 48 hrs by luciferase reporter gene assay; type: functional, organism-based
Procedure, shortened: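 Single-round infection of TZM-bl cells (HeLa clone expressing CD4/CCR5 with HIV-1 LTR-driven firefly luciferase) with HIV-1 at 200 TCID50 mixed with test samples. After 48 h, medium was replaced with Bright-Glo reagent and luminescence read. IC50 is the concentration giving 50% RLU reduction versus virus-control wells after background subtraction.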

[3] = tested on: Human immunodeficiency virus 1; experiment: Antiviral activity against HIV1 NL4-3 infected in human MT4 cells assessed as p24 antigen level after 4 days by ELISA; type: functional, organism-based; conditions: Human immunodeficiency virus 1, NL4-3, MT4, 96 h
Procedure, shortened: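 MT-4 cells infected with HIV-1 NL4-3 variants at MOI 0.01; supernatants harvested day 4 post-infection for p24 antigen capture ELISA. IC50 is the concentration inhibiting replication by 50%; values are averages of at least three separate experiments.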

[4] = tested on: Human immunodeficiency virus 1; experiment: Ratio of bevirimat IC50 to compound IC50 for HIV1 NL4-3 infected in human MT4 cells; type: functional
Procedure, shortened: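 MT-4 cells were infected with HIV-1 NL4-3 at MOI 0.01. Day-4 supernatant p24 was measured by ELISA. IC50 is the concentration giving 50% inhibition of replication, from averages of at least three separate experiments. The ratio divides the bevirimat IC50 by the compound IC50, both from this assay.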

MT4 = experiment: Cytotoxicity against human MT4 cells after 2 days; type: cell-based; conditions: mt4, 48 h
[5] = tested on: Human immunodeficiency virus 1; experiment: Antiviral activity against HIV1 infected in human TZM-bl cells assessed as reduction of viral […] after 48 hrs by luciferase reporter gene assay; type: functional, organism-based
Procedure, shortened: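 Single-round infection of TZM-bl cells (HeLa clone expressing CD4 and CCR5, HIV-1 LTR-driven firefly luciferase) with HIV-1 at 200 TCID50 mixed with samples. Luminescence read after 48 h. IC50 is the concentration giving 50% lower RLU than virus control wells, after subtracting background RLU.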

[6] = Metabolic stability in human liver microsomes assessed as compound remaining at 1 uM after 60 mins by HPLC-MS analysis; type: ADME, Microsome; conditions: read-out: Stability
Procedure, shortened: (§1)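 Pooled human liver microsomes at 0.1 mg/mL in 0.1 M potassium phosphate pH 7.4 with 5 mM MgCl2. Compound at 1 μM final; reaction started with 1.0 mM NADPH (final) at 37 °C, duplicate incubations. Quenched with ice-cold acetonitrile at 0, 5, 15, 30, 60 min. Parent measured by LC-ESI-MS (SIM), remaining percentage relative to 0 min. t1/2 = 0.693/k from log-linear slope.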

Liver microsomes = experiment: Half life in human liver microsomes at 1 uM; type: ADME, Microsome; procedure, shortened: as §1
Homo sapiens = species: Homo sapiens; experiment: Elimination half life in human; type: ADME, organism-based; conditions: in vivo

With `C=C(C)[C@@H]1CC[C@]2(C(=O)N3CCC(CCCC(=O)NCCCN4CCOCC4)CC3)CC[C@]3(C)[C@H](CC[C@@H]4[C@@]5(C)CC[C@H](OC(=O)CC(C)(C)C(=O)O)C(C)(C)[C@@H]5CC[C@]43C)[C@@H]12` the selectivity ratio [1] was 321, the Activity [2] was “inactive” and the IC50 [3] was 31 nM. For the same compound, the “Ratio IC50” value [4] was 3 and the CC50 (MT4) was 10 µM.
With `C=C(C)[C@@H]1CC[C@]2(C(=O)N3CCN(CCCC(=O)O)CC3)CC[C@]3(C)[C@H](CC[C@@H]4[C@@]5(C)CC[C@H](OC(=O)CC(C)(C)C(=O)O)C(C)(C)[C@@H]5CC[C@]43C)[C@@H]12` the selectivity ratio [1] was 1180, the Activity [2] was “inactive” and the IC50 [3] was 11 nM. It also gave a Ratio IC50 [4] of 7.9 and a CC50 (MT4) of 13 µM.
In the case of `C=C(C)[C@@H]1CC[C@]2(C(=O)N3CCC(CCCC(=O)NCCN4CCOCC4)CC3)CC[C@]3(C)[C@H](CC[C@@H]4[C@@]5(C)CC[C@H](OC(=O)CC(C)(C)C(=O)O)C(C)(C)[C@@H]5CC[C@]43C)[C@@H]12`, the selectivity ratio [1] is reported as 286, the Activity [2] is reported as “inactive” and the IC50 [3] is reported as 35 nM. For the same compound, the “Ratio IC50” value [4] was 3 and the CC50 (MT4) was 10 µM.
For `C=C(C)[C@@H]1CC[C@]2(C(=O)N3CCN(CCCCC(=O)O)CC3)CC[C@]3(C)[C@H](CC[C@@H]4[C@@]5(C)CC[C@H](OC(=O)CC(C)(C)C(=O)O)C(C)(C)[C@@H]5CC[C@]43C)[C@@H]12`, the selectivity ratio [1] was 2240, the Activity [2] was “inactive” and the IC50 [3] was 5.9 nM. For the same compound, the “Ratio IC50” value [4] was 15, the Activity [5] was “Active” and the remaining at 1 h, 1 µM [6] was 86.2%. The CC50 (MT4) was 13.2 µM and the t1/2 (Liver microsomes) was 327 min.
For `C=C(C)[C@@H]1CC[C@]2(C(=O)O)CC[C@]3(C)[C@H](CC[C@@H]4[C@@]5(C)CC[C@H](OC(=O)CC(C)(C)C(=O)O)C(C)(C)[C@@H]5CC[C@]43C)[C@@H]12` [BEVIRIMAT], the selectivity ratio [1] was 171, the “beta t1/2” value (Homo sapiens) was 56.3 h and the Activity [2] was “inactive”. It also gave an IC50 [3] of 87 nM and a CC50 (MT4) of 14.2 µM.
In the case of `C=C(C)[C@@H]1CC[C@]2(C(=O)OCOCCOC)CC[C@]3(C)[C@H](CC[C@@H]4[C@@]5(C)CC[C@H](OC(=O)CC(C)(C)C(=O)O)C(C)(C)[C@@H]5CC[C@]43C)[C@@H]12`, the selectivity ratio [1] is reported as 261, the Activity [2] is reported as “inactive” and the IC50 [3] is reported as 46 nM. The “Ratio IC50” value [4] was 2, the Activity [5] was “Active” and the CC50 (MT4) was 12.1 µM.
